Data reported in ChEMBL document CHEMBL1152560, “Substituted 2-arylbenzothiazoles as kinase inhibitors: hit-to-lead optimization” (Bioorg Med Chem, 2009).

Tests used:
[1] = target: T1, Aurora kinase A (Homo sapiens, UniProt O14965); test: Inhibition of Aurora-A by microplate scintillation counting
T1 sequence (O14965 whole entry): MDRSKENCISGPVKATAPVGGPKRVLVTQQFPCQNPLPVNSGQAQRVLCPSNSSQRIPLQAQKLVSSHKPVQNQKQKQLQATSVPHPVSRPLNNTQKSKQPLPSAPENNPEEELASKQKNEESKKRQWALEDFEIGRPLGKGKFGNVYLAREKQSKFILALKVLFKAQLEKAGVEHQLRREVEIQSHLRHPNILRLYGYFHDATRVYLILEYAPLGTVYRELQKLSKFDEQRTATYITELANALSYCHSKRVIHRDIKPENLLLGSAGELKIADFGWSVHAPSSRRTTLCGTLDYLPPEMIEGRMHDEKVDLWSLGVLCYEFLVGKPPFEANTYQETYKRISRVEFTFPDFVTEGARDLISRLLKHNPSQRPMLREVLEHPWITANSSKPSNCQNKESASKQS
How it was run: (§1)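 Substrates: tetra(LRRWSLG) for Aurora A/B; poly(Ala,Glu,Lys,Tyr)6:2:5:1 for PDGFRβ; poly(Glu,Tyr)4:1 for TIE2 and VEGFR2. Stopped with 2% H3PO4.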

[2] = target: Vascular endothelial growth factor receptor 3 (Homo sapiens, UniProt P35916); test: Inhibition of VEGFR3 by microplate scintillation counting
Sequence of Vascular endothelial growth factor receptor 3 (P35916 whole entry): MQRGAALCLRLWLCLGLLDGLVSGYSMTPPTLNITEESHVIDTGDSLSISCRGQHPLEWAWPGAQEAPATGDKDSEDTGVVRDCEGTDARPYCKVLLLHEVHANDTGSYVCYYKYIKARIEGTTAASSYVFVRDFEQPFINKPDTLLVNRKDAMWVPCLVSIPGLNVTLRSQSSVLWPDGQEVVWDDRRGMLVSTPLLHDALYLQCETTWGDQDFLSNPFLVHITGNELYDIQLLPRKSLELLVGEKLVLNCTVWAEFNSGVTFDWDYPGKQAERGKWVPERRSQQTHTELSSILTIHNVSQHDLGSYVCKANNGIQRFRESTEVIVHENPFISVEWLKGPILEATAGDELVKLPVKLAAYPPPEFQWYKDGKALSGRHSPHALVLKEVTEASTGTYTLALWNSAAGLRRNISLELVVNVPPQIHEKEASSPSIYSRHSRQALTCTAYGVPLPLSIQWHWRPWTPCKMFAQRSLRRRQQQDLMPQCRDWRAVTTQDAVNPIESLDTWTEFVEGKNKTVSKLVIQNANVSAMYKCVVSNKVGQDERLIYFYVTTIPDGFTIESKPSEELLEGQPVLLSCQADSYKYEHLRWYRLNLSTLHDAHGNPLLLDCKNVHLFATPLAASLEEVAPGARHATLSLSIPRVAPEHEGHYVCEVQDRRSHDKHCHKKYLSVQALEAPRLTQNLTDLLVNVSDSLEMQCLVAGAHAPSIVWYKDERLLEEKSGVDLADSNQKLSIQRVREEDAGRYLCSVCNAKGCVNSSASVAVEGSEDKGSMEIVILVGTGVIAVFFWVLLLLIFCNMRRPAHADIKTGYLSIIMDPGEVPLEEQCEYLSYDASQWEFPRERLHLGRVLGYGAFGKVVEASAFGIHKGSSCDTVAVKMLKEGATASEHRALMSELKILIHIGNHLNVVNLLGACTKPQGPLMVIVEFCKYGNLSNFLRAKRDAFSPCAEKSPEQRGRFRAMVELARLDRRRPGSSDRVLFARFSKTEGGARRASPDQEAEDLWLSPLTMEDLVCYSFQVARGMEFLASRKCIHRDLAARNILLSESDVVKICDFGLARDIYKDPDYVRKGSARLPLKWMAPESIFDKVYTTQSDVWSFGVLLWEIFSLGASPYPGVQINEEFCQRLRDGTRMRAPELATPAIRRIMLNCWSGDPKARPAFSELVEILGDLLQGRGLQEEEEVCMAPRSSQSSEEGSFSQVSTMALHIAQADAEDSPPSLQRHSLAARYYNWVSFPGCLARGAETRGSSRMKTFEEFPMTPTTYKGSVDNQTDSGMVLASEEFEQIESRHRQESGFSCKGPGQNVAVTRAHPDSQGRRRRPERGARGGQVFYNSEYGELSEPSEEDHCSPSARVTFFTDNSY
How it was run: (§2)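 Radiometric FlashPlate assay using recombinant kinase (10–200 ng/well) with poly(Glu,Tyr)4:1 substrate. Buffer: 60 mM HEPES-NaOH pH 7.5, 3 mM MgCl2, 3 mM MnCl2, 3 µM orthovanadate, 1.2 mM DTT, PEG 20000, 1 µM [γ-33P]-ATP. Run 80 min at 30 °C, stopped with H3PO4, and 33P incorporation counted.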

[3] = target: T2, Angiopoietin-1 receptor (Homo sapiens, UniProt Q02763); test: Inhibition of TIE2 by microplate scintillation counting
T2 sequence (Q02763 whole entry): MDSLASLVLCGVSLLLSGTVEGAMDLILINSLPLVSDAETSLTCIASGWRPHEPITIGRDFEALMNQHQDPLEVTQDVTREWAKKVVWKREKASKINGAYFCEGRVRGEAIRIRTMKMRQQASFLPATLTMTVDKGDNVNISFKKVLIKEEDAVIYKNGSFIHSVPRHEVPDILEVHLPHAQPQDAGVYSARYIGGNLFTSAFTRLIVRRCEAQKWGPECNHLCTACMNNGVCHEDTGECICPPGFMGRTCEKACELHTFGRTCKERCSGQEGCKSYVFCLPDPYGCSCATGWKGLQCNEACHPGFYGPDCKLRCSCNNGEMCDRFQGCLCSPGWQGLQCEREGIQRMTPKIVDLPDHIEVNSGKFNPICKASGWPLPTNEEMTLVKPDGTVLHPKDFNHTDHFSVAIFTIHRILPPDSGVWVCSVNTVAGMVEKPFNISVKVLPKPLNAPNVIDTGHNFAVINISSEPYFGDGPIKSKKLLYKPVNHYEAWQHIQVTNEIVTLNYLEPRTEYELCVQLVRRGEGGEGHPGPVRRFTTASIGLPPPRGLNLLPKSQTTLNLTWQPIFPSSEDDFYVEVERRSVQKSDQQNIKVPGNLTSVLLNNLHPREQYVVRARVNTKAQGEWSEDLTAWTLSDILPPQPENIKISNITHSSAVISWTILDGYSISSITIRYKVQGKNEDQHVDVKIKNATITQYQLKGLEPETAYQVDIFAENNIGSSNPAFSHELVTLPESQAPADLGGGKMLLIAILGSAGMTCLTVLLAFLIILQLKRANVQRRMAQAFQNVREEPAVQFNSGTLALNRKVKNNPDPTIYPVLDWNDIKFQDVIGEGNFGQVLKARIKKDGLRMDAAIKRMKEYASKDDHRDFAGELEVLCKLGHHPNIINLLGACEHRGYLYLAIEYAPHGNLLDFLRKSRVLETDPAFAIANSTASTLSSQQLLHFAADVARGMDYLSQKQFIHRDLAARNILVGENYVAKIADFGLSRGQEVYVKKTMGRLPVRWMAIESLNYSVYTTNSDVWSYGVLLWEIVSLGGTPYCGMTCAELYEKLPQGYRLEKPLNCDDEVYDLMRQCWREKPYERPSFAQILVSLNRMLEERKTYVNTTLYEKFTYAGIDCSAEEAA

[4] = target: T3, Epidermal growth factor receptor (Homo sapiens, UniProt P00533); test: Inhibition of wild type EGF-R by microplate scintillation counting
T3 sequence (P00533 whole entry): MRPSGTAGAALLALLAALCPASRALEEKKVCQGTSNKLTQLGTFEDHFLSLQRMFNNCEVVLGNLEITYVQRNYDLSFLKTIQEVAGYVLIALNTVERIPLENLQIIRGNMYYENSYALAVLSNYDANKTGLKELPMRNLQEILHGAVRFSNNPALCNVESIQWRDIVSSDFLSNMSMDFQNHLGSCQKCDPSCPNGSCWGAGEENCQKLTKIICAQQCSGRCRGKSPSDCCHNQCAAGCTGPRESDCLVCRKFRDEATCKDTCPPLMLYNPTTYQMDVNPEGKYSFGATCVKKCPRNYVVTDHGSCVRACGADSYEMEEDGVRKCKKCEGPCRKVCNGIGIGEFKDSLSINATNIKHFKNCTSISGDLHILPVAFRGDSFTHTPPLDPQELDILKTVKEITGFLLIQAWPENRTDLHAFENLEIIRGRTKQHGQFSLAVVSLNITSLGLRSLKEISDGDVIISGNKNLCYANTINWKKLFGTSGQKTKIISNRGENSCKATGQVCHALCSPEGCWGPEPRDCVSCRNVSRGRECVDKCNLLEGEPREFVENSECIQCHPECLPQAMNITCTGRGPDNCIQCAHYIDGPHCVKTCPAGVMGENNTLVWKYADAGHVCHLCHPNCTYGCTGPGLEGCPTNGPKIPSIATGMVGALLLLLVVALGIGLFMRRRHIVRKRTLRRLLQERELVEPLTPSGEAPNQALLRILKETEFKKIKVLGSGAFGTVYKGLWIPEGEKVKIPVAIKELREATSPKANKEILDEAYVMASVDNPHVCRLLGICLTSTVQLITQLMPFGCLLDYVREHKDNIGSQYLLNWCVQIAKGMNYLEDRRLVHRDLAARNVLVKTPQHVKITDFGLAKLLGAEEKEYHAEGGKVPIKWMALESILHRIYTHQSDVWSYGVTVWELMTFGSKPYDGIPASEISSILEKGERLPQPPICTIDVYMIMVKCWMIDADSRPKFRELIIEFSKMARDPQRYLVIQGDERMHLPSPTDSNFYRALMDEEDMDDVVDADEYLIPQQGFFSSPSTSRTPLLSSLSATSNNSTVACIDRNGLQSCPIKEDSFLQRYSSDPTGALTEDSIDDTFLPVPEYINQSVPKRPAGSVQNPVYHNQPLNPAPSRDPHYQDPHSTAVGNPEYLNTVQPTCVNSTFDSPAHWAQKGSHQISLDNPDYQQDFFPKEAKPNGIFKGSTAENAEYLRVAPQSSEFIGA

[5] = target: T3, Epidermal growth factor receptor; test: Inhibition of EGFR in human HCT116 cells by cellular phosphorylation assay
[6] = target: Aurora kinase B (Homo sapiens, UniProt Q96GD4); test: Inhibition of Aurora-B by microplate scintillation counting; how it was run: as §1
Sequence of Aurora kinase B (Q96GD4 whole entry): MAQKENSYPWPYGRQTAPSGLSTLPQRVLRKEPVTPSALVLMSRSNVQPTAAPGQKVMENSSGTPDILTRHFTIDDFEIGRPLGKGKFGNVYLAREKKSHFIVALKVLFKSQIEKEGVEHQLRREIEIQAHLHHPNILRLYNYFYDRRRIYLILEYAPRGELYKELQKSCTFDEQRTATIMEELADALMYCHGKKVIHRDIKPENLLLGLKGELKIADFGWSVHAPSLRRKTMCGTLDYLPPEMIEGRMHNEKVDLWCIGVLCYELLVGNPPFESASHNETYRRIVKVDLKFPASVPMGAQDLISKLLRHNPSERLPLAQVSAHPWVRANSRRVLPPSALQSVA

[7] = target: T2, Angiopoietin-1 receptor; test: Inhibition of TIE2 in human HCT116 cells by cellular phosphorylation assay; type: cell-based, HCT-116
How it was run: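 TIE2 autophosphorylation in cells expressing the receptor. Compound was applied, cells were stimulated, then lysed with phosphoprotein levels preserved. Phosphorylation was quantified by sandwich ELISA with a receptor-specific capture antibody and anti-phosphotyrosine antibody, relative to the stimulated high control.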

[8] = target: Platelet-derived growth factor receptor beta (Homo sapiens, UniProt P09619); test: Inhibition of PDGFRbeta by microplate scintillation counting; how it was run: as §1
[9] = target: Receptor tyrosine-protein kinase erbB-2 (Homo sapiens, UniProt P04626); test: Inhibition of ERBB2 by microplate scintillation counting; how it was run: as §2
[10] = target: Vascular endothelial growth factor receptor 2 (Homo sapiens, UniProt P35968); test: Inhibition of VEGFR2 by microplate scintillation counting

COc1cc2c(Nc3ccc(-c4nc5ccccc5s4)c(F)c3)ncnc2cc1OCCCN1CCN(C)CC1 showed an IC50 [1] of 9 nM, an IC50 [2] of 210 nM and an IC50 [3] of 9 nM. The IC50 [4] was 430 nM, the EC50 [5] was over 10000 nM and the IC50 [6] was 27 nM. The EC50 [7] was over 10000 nM, the IC50 [8] was 2100 nM and the IC50 [9] was 300 nM. It also gave an IC50 [10] of 44 nM.
